From paper PMC2692502 (Journal of Antimicrobial Chemotherapy, 2009)
Where two headings read alike, the source gives them in different places.

Assays:
[1] = Study 2: safety and tolerability; type: in vivo, human
In short: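 Healthy adults (24 enrolled) were randomized 3:2:1 in a single-blind, placebo-controlled, parallel-group design. Groups received test compound 6 mg/kg, 4 mg/kg or placebo as a 2 min peripheral iv injection by syringe driver, once daily for 7 days. All subjects entered the safety analysis. The investigator graded AEs for relatedness (not, unlikely, possibly, probably) and severity. Tabulated AEs were possibly or probably related. Follow-up was 9–11 days after last dose.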

[2] = independent of the daptomycin concentration; cited from earlier work
[3] = Study 2: single- and multiple-dose pharmacokinetics of the 2 min iv injection; type: in vivo, human; settings: for Ratio of 6 mg/kg:4 mg/kg daptomycin (95% CI), AUC0–tau (dose-normalized) / Ratio of 6 mg/kg:4 mg/kg daptomycin (95% CI), Ae0–tau (dose-normalized), cumulative amount of unchanged daptomycin excreted in urine / Ratio of 6 mg/kg:4 mg/kg daptomycin (95% CI), CL / Ratio of 6 mg/kg:4 mg/kg daptomycin (95% CI), Cmax (dose-normalized): 6 mg/kg n = 12, 4 mg/kg n = 8, 2 min iv injection; for clearance: CL; for Tmax: median (range); for Vd: V; for dose excreted: urine
In short: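 Healthy adults were randomized single-blind to 6 or 4 mg/kg test compound or placebo as a 2 min peripheral iv injection by syringe driver, once daily for 7 days. Heparinized blood was drawn on days 1 and 7, from predose to 24 h after injection start, plus 36 and 48 h on day 7. Total plasma drug was measured by HPLC (LLOQ 3 mg/L). Non-compartmental analysis gave AUC by the trapezoidal rule and CL, reported as arithmetic means.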

[4] = type: in vivo, human; settings: for AUC(0-t): AUC0–t, trapezoidal rule; for clearance: CL, healthy adult volunteers
In short: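 Healthy adult volunteers, randomized open-label two-period crossover: a single 6 mg/kg dose given as a 30 min iv infusion and as a 2 min iv injection, with a 5 day washout. Heparinized blood was drawn predose, immediately after dosing and up to 36 h after dosing ended. Total plasma drug was measured by HPLC (LLOQ 3 mg/L). Non-compartmental trapezoidal AUC was computed. The injection:infusion ratio (95% CI) came from ANOVA of log-transformed values.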

[5] = cited from earlier work
[6] = Study 2, day 1, geometric mean ratio
[7] = Study 2, day 7, 6 mg/kg 2 min iv injection once daily, plasma, arithmetic mean (SD), n = 12, SD
[8] = Study 2, day 7, geometric mean ratio
[9] = both, human, plasma, iv, 4 mg/kg, Study 2, day 1, 4 mg/kg 2 min iv injection, plasma, arithmetic mean (SD), n = 8, SD
[10] = both, human, plasma, iv, 4 mg/kg, Study 2, day 7, 4 mg/kg 2 min iv injection once daily, plasma, arithmetic mean (SD), n = 8, SD
[11] = both, human, plasma, iv, 4 mg/kg, SD
[12] = both, human, plasma, iv, 6 mg/kg, SD
[13] = Study 1, 2 min iv injection relative to 30 min iv infusion, 6 mg/kg, ANOVA of log-transformed values, n = 15

Question: Which “time to resolution of local injection-site reactions” value ([1]; Study 2, 2 min iv injection, reactions generally mild and transient) does the source give for `CCCCCCCCCC(=O)N[C@@H](Cc1c[nH]c2ccccc12)C(=O)N[C@H](CC(N)=O)C(=O)N[C@@H](CC(=O)O)C(=O)N[C@@H]1C(=O)NCC(=O)N[C@@H](CCCN)C(=O)N[C@@H](CC(=O)O)C(=O)N[C@H](C)C(=O)N[C@@H](CC(=O)O)C(=O)NCC(=O)N[C@H](CO)C(=O)N[C@@H]([C@H](C)CC(=O)O)C(=O)N[C@@H](CC(=O)c2ccccc2N)C(=O)O[C@@H]1C` [daptomycin] here?
Answer: ≤ 1 h

Question: What about the “serious or other significant AEs” value ([1]; Study 2, multiple-dose, 24 subjects enrolled (placebo included)) of the same compound?
Answer: no serious or other significant AEs

Question: What about the protein bound [2] of the same compound?
Answer: 90–93%

Question: And the “steady-state concentrations achieved by” value ([3]; Study 2, both treatment groups (6 mg/kg and 4 mg/kg), 2 min iv injection once daily, data not shown)?
Answer: third daily dose

Question: What about the “AUC0–∞” value ([3]; Study 2, day 1, 6 mg/kg 2 min iv injection, healthy adult volunteers, plasma, HPLC, non-compartmental, arithmetic mean (SD), n = 12, SD) of the same compound?
Answer: 690.37 (68.83) mg·h/L

Question: What about the CL ([3]; Study 2, day 1, 6 mg/kg 2 min iv injection, plasma, arithmetic mean (SD), n = 12, SD) of the same compound?
Answer: 0.0088 (0.0009) L/h/kg

Question: And the “Ratio of 6 mg/kg:4 mg/kg daptomycin (95% CI), AUC0–tau (dose-normalized)” value [3, 6]?
Answer: 1.02 (0.87–1.2)

Question: And the “Ratio of 6 mg/kg:4 mg/kg daptomycin (95% CI), Ae0–tau (dose-normalized), cumulative amount of unchanged daptomycin excreted in urine” value [3, 6]?
Answer: 0.95 (0.72–1.25)

Question: And the “Ratio of 6 mg/kg:4 mg/kg daptomycin (95% CI), CL” value [3, 6]?
Answer: 1.00 (0.85–1.18)

Question: And the “Ratio of 6 mg/kg:4 mg/kg daptomycin (95% CI), Cmax (dose-normalized)” value [3, 6]?
Answer: 1.14 (0.97–1.3)

Question: What about the V [3, 7] of the same compound?
Answer: 0.107 (0.011) L/kg

Question: What about the t1/2 [3, 7] of the same compound?
Answer: 8.65 (0.63) h

Question: What about the “Ratio of 6 mg/kg:4 mg/kg daptomycin (95% CI), AUC0–tau (dose-normalized)” value [3, 8] of the same compound?
Answer: 0.99 (0.87–1.12)

Question: And the “Ratio of 6 mg/kg:4 mg/kg daptomycin (95% CI), Ae0–tau (dose-normalized), cumulative amount of unchanged daptomycin excreted in urine” value [3, 8]?
Answer: 0.88 (0.69–1.11)

Question: What about the “Ratio of 6 mg/kg:4 mg/kg daptomycin (95% CI), CL” value [3, 8] of the same compound?
Answer: 1.01 (0.9–1.15)

Question: And the “Ratio of 6 mg/kg:4 mg/kg daptomycin (95% CI), Cmax (dose-normalized)” value [3, 8]?
Answer: 0.97 (0.82–1.16)

Question: What about the clearance [3, 9] of the same compound?
Answer: 0.15 mL/min/kg

Question: And the clearance [3, 10]?
Answer: 0.143 mL/min/kg

Question: What about the Cmax ([3]; both, human, plasma, iv, 4 mg/kg, Study 2, day 1, 4 mg/kg 2 min iv injection, plasma, HPLC, arithmetic mean (SD), n = 8, SD) of the same compound?
Answer: 56.8 µg/mL

Question: And the Cmax ([3]; both, human, plasma, iv, 4 mg/kg, Study 2, day 7, 4 mg/kg 2 min iv injection once daily, plasma, HPLC, arithmetic mean (SD), n = 8, SD)?
Answer: 62.8 µg/mL

Question: And the Tmax ([3]; both, human, plasma, iv, 4 mg/kg, Study 2, day 1, 4 mg/kg 2 min iv injection, plasma, n = 8)?
Answer: 8.4 min

Question: And the Tmax ([3]; both, human, plasma, iv, 4 mg/kg, Study 2, day 7, 4 mg/kg 2 min iv injection once daily, plasma, n = 8)?
Answer: 15 min

Question: And the Vd [3, 9]?
Answer: 0.116 L/kg

Question: What about the Vd [3, 10] of the same compound?
Answer: 0.109 L/kg

Question: And the half-life ([3]; both, human, plasma, iv, 4 mg/kg, t1/2, Study 2, day 1, 4 mg/kg 2 min iv injection, plasma, arithmetic mean (SD), n = 8, SD)?
Answer: 545 min

Question: And the half-life ([3]; both, human, plasma, iv, 4 mg/kg, t1/2, Study 2, day 7, 4 mg/kg 2 min iv injection once daily, plasma, arithmetic mean (SD), n = 8, SD)?
Answer: 536 min

Question: What about the AUC(0-inf) [3, 11] of the same compound?
Answer: 468 µg·h/mL

Question: What about the AUC(0-t) [3, 11] of the same compound?
Answer: 475 µg·h/mL

Question: What about the clearance ([3]; both, human, plasma, iv, 6 mg/kg, Study 2, day 7, 6 mg/kg 2 min iv injection once daily, plasma, arithmetic mean (SD), n = 12, SD) of the same compound?
Answer: 0.145 mL/min/kg

Question: And the Cmax ([3]; both, human, plasma, iv, 6 mg/kg, Study 2, day 1, 6 mg/kg 2 min iv injection, plasma, HPLC, arithmetic mean (SD), n = 12, SD)?
Answer: 97.5 µg/mL

Question: And the Cmax ([3]; both, human, plasma, iv, 6 mg/kg, Study 2, day 7, 6 mg/kg 2 min iv injection once daily, plasma, HPLC, arithmetic mean (SD), n = 12, SD)?
Answer: 91.8 µg/mL

Question: What about the Tmax ([3]; both, human, plasma, iv, 6 mg/kg, Study 2, day 1, 6 mg/kg 2 min iv injection, plasma, n = 12) of the same compound?
Answer: 1.8 min

Question: And the Tmax ([3]; both, human, plasma, iv, 6 mg/kg, Study 2, day 7, 6 mg/kg 2 min iv injection once daily, plasma, n = 12)?
Answer: 15 min

Question: And the Vd ([3]; both, human, plasma, iv, 6 mg/kg, Study 2, day 1, 6 mg/kg 2 min iv injection, plasma, arithmetic mean (SD), n = 12, SD)?
Answer: 0.106 L/kg

Question: And the half-life ([3]; both, human, plasma, iv, 6 mg/kg, t1/2, Study 2, day 1, 6 mg/kg 2 min iv injection, plasma, arithmetic mean (SD), n = 12, SD)?
Answer: 506 min

Question: And the AUC(0-t) [3, 12]?
Answer: 701 µg·h/mL

Question: And the dose excreted ([3]; both, human, iv, 4 mg/kg, SD)?
Answer: 54.3%

Question: And the dose excreted ([3]; both, human, iv, 6 mg/kg, SD)?
Answer: 56.7%

Question: What about the “95% CI for the ratio of the geometric means, AUC0–t” value [4, 13] of the same compound?
Answer: 0.8709–1.0055

Question: And the “95% CI for the ratio of the geometric means, AUC0–∞” value [4, 13]?
Answer: 0.9007–1.0117

Question: What about the “95% CI for the ratio of the geometric means, Cmax” value [4, 13] of the same compound?
Answer: 0.9588–1.1719

Question: And the t1/2 ([4]; Study 1, single 6 mg/kg dose, 30 min iv infusion, plasma, HPLC, non-compartmental, harmonic mean (SD), n = 15, SD)?
Answer: 8.7 (0.9) h

Question: And the AUC(0-t) ([4]; both, human, plasma, iv, 6 mg/kg, Study 1, single 6 mg/kg dose, 2 min iv injection, HPLC, arithmetic mean (SD), n = 15, not dose-normalized, SD)?
Answer: 626 µg·h/mL

Question: What about the AUC(0-t) ([4]; both, human, plasma, iv, 6 mg/kg, Study 1, single 6 mg/kg dose, 30 min iv infusion, HPLC, arithmetic mean (SD), n = 15, not dose-normalized, SD) of the same compound?
Answer: 670 µg·h/mL

Question: What about the AUC(0-inf) ([4]; both, human, plasma, iv, 6 mg/kg, AUC0–∞, Study 1, single 6 mg/kg dose, 2 min iv injection, HPLC, arithmetic mean (SD), n = 15, not dose-normalized, SD) of the same compound?
Answer: 691 µg·h/mL

Question: What about the clearance ([4]; both, human, plasma, iv, 6 mg/kg, Study 1, single 6 mg/kg dose, 2 min iv injection, HPLC, non-compartmental, arithmetic mean (SD), n = 15, SD) of the same compound?
Answer: 0.148 mL/min/kg

Question: And the clearance ([4]; both, human, plasma, iv, 6 mg/kg, Study 1, single 6 mg/kg dose, 30 min iv infusion, HPLC, non-compartmental, arithmetic mean (SD), n = 15, SD)?
Answer: 0.138 mL/min/kg

Question: And the Cmax ([4]; both, human, plasma, iv, 6 mg/kg, Cmax, Study 1, single 6 mg/kg dose, 30 min iv infusion, HPLC, arithmetic mean (SD), n = 15, not dose-normalized, SD)?
Answer: 88.4 µg/mL

Question: And the Vd [4, 12]?
Answer: 0.113 L/kg

Question: And the “steady state reached by” value ([5]; 30 min iv infusion, independent of dose)?
Answer: ≤ 3 days

Question: What about the “volume of distribution (V)” value ([5]; average) of the same compound?
Answer: ~0.1 L/kg
